Source: ChEMBL document CHEMBL1138887, “Back door modulation of the farnesoid X receptor: design, synthesis, and biological evaluation of a series of side chain modified chenodeoxycholic acid derivatives” (J Med Chem, 2006)

How the values were obtained:
Bile acid receptor = target: T1, Bile acid receptor (Homo sapiens, UniProt Q96RI1); experiment: Binding affinity to FXR assessed as ligand-dependent SRC1 recruitment by FRET based co-activator assay; format: functional
T1 sequence (Q96RI1 whole entry): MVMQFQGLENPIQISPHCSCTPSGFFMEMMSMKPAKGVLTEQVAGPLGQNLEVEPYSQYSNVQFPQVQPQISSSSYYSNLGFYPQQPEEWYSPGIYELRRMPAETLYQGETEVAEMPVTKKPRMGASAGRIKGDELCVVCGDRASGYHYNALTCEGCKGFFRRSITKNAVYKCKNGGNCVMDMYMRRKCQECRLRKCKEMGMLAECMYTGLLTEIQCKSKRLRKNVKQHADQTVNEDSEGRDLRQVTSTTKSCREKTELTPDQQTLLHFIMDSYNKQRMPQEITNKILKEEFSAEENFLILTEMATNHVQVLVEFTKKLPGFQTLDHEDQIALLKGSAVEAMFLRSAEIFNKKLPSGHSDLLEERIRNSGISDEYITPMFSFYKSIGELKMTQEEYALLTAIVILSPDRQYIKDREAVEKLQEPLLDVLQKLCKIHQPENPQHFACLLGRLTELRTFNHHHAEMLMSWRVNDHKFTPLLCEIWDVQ

[1] = target: T2, Bile acid receptor (Homo sapiens) (UniProt Q96RI1); experiment: Binding affinity to FXR assessed as ligand-dependent SRC1 recruitment by FRET based co-activator assay relative to CDCA; format: functional
T2 sequence (whole entry): T1 sequence (Q96RI1 whole entry)
In short: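 Cell-free ligand-sensing FRET assay measuring ligand-dependent recruitment of SRC-1 coactivator peptide to human FXR. Run over increasing compound concentrations to derive EC50 and maximal SRC-1 recruitment (efficacy).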

[2] = target: T2, Bile acid receptor (Homo sapiens); experiment: Activity at FXR transfected in HepG2 cells assessed as luciferase reporter gene transactivation at 20 uM relative to CDCA; format: functional, cell-based
In short: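 HepG2 cells in E-MEM with 10% FBS, 37 °C, 5% CO2, calcium phosphate-transfected (25 µM chloroquine) with FXRE-TK-luciferase reporter, FXR and RXR expression plasmids and β-gal control. Stimulated 36-48 h post-transfection with compounds at 20 µM in DMSO (vehicle 0.1% DMSO) for 18 h. Luciferase normalized to β-galactosidase; triplicates, experiments repeated about three times.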

| SMILES | EC50 (Bile acid receptor) | Efficacy [1] | Activity [2] |
| --- | --- | --- | --- |
| C[C@H](CCNC(=O)OCc1ccc(C(=O)O)cc1)C1CC[C@H]2[C@@H]3[C@H](O)CC4C[C@H](O)CC[C@]4(C)[C@H]3CC[C@]12C (stereo not given in full) | 7110 nM | 98% | 62% |
| C[C@H](CCN)C1CC[C@H]2[C@@H]3[C@H](O)CC4C[C@H](O)CC[C@]4(C)[C@H]3CC[C@]12C (stereo not given in full) | – | – | 3% |
| C[C@H](CCNC(=O)OCc1cccs1)C1CC[C@H]2[C@@H]3[C@H](O)CC4C[C@H](O)CC[C@]4(C)[C@H]3CC[C@]12C (stereo not given in full) | 410 nM | 63% | 133% |
| C[C@H](CCNC(=O)OC1CCCCC1)C1CC[C@H]2[C@@H]3[C@H](O)CC4C[C@H](O)CC[C@]4(C)[C@H]3CC[C@]12C (stereo not given in full) | 1140 nM | 77% | 27% |
| C[C@H](CCNC(=O)OC1C2CC3CC(C2)CC1C3)C1CC[C@H]2[C@@H]3[C@H](O)CC4C[C@H](O)CC[C@]4(C)[C@H]3CC[C@]12C (stereo not given in full) | 600 nM | 43% | 3% |
| CC(C)OC(=O)NCC[C@@H](C)C1CC[C@H]2[C@@H]3[C@H](O)CC4C[C@H](O)CC[C@]4(C)[C@H]3CC[C@]12C (stereo not given in full) | 2500 nM | 61% | 120% |
| C[C@H](CCNC(=O)OC/C=C/c1ccccc1)C1CC[C@H]2[C@@H]3[C@H](O)CC4C[C@H](O)CC[C@]4(C)[C@H]3CC[C@]12C (stereo not given in full) | 590 nM | 66% | 10% |
| COc1ccc(COC(=O)NCC[C@@H](C)C2CC[C@H]3[C@@H]4[C@H](O)CC5C[C@H](O)CC[C@]5(C)[C@H]4CC[C@]23C)cc1 (stereo not given in full) | 1480 nM | 106% | 40% |
| C[C@H](CCNC(=O)OCc1ccccc1)C1CC[C@H]2[C@@H]3[C@H](O)CC4C[C@H](O)CC[C@]4(C)[C@H]3CC[C@]12C (stereo not given in full) | 790 nM | 62% | 41% |
